From article PMC4312721 (Biochimica et biophysica acta, 2014)
Read-outs that look alike come from different tables or passages of the source.

Experiments:
PLD = conditions: cited from earlier work
PLD2 = conditions: xenograft mice models ref Henkels, Boivin et al. 2013; cited from earlier work
recombinant PLD2 [1] = biological target: T1, recombinant PLD2 (Homo sapiens, UniProt O14939); test: Enzyme inhibition kinetics with purified recombinant PLD2; format: biochemical; conditions: 300 nM inhibitor; for Effect on Km / Effect on Vmax / Type of inhibition (Lineweaver Burk plot): increasing PC
How it was run: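 Purified full-length PLD2 was expressed in Sf21 insect cells with a baculovirus system and enriched on TALON matrix. Two assay formats were used. In one, increasing enzyme amounts, untreated or with 300 nM inhibitor, were run with fixed PC at 3.5 mM. In the other, fixed enzyme, ± 300 nM inhibitor, was run with increasing PC. [3H]-phosphatidylbutanol co-migrating with PBut standards was measured by scintillation counting. Data were plotted as Michaelis-Menten and Lineweaver-Burk plots.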

recombinant PLD2 [2] = biological target: T1, recombinant PLD2; test: Lipase assay of recombinant PLD2 with increasing concentrations of PIP2; format: biochemical; conditions: 300 nM inhibitor, fixed PC8
How it was run: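 Baculovirus-expressed, TALON-enriched full-length PLD2 was left untreated or treated with 300 nM inhibitor. It was then run in the lipase assay with increasing PIP2 concentrations and a fixed concentration of PC8 substrate. Activity was read as radiolabelled phosphatidylbutanol, co-migrating with PBut standards, by scintillation counting.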

PLD2 mutants [3] = test: Lipase activity of PLD2 mutants overexpressed in COS7 cells; format: biochemical
How it was run: (§1)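 COS-7 cells in DMEM/10% FBS were transfected at 60% confluence with 1–6 μg plasmid (PLD2 mutants) using Lipofectamine/Plus, with 3 h exposure and 48 h expression. Lysates were treated with 300 nM test compound for 25 min. The lipase assay ran 20 min at 30 °C with shaking and was stopped with ice-cold chloroform/methanol (1:2). Lipids were separated by TLC, and [3H]-phosphatidylbutanol was quantified by scintillation counting.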

[4] = tested on: breast cancer cells (MDA-MB-231); test: Cell invasion assay; format: cell-based; conditions: 300 nM, 700 nM; not in cells overexpressing resistant PLD2 mutants
How it was run: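 PLD2 mutant constructs were overexpressed by transfection. After transfection, cells were harvested and treated with the test compound at 300 or 700 nM for 20 min. Invasion was then run in Matrigel inserts.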

PLD1 [5] = biological target: T2, PLD1 (Homo sapiens, UniProt Q13393); test: Phospholipase; format: biochemical
T2 sequence (Q13393 1-1074): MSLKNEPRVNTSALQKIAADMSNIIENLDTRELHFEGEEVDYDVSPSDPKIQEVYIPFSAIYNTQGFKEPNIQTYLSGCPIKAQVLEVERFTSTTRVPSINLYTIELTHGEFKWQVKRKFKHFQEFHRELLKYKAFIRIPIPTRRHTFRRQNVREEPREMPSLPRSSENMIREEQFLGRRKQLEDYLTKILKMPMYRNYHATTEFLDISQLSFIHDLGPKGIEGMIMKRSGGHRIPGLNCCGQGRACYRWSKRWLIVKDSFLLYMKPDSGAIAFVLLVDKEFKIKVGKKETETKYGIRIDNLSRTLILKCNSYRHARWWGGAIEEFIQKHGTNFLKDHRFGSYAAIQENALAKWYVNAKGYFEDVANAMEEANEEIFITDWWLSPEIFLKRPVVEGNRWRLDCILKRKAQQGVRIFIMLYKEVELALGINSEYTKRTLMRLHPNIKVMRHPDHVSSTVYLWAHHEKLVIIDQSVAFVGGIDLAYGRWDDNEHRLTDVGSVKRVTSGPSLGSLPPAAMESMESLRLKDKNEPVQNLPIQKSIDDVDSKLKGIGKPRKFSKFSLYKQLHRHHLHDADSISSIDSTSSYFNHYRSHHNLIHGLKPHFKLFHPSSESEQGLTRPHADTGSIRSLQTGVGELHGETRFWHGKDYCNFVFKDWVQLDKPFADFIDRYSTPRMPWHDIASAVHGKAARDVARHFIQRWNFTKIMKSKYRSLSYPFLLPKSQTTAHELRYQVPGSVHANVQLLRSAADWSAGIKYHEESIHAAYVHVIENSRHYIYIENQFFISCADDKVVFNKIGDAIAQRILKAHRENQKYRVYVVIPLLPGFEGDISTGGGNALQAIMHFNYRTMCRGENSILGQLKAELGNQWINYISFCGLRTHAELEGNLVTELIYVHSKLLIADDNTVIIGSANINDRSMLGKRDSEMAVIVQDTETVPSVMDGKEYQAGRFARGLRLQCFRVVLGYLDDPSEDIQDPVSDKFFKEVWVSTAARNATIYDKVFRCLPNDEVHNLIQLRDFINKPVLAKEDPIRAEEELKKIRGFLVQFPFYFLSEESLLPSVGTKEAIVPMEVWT

PLD2 mutants [6] = biological target: PLD2 mutants (Homo sapiens, UniProt O14939, S757A); test: Lipase activity of PLD2 mutants overexpressed in COS7 cells; format: biochemical; conditions: 300 nM
How it was run: as §1

[7] = in vivo ref Monovich, Mugrage et al. 2007; cited from earlier work
PLD1 [8] = biological target: T2, PLD1; conditions: inhibiting PLD1 in the tumor microenvironment ref Chen, Hongu et al. 2012; cited from earlier work
[9] = ref Lewis JA et al, Bioorg Med Chem Lett, 2009

T1 sequence (O14939 whole entry, species assumed): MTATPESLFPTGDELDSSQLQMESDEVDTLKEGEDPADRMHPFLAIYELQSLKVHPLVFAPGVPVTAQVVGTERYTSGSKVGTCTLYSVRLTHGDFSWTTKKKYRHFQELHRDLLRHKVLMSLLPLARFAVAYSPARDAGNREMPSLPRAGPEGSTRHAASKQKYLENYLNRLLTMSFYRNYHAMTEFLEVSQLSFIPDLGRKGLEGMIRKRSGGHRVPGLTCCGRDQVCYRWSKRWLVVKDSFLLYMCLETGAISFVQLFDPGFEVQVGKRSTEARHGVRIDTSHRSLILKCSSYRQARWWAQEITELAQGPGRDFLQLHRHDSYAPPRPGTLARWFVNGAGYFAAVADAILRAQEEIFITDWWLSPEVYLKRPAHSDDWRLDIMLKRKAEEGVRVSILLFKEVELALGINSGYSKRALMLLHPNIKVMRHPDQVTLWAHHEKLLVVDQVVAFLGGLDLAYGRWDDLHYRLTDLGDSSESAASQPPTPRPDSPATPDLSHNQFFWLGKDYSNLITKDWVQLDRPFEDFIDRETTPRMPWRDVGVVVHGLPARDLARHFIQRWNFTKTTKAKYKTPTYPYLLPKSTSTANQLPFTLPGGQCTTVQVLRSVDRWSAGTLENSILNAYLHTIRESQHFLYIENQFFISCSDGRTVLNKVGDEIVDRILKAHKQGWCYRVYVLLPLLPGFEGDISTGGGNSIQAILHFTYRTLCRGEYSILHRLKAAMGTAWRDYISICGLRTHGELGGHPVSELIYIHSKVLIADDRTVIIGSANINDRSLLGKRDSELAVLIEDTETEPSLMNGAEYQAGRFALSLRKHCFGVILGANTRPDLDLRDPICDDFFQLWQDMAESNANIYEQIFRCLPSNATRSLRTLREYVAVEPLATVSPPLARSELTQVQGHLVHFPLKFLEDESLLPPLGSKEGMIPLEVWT
PLD2 mutants (Homo sapiens, UniProt O14939, S757A), sequence (O14939 whole entry S757A): as the sequence (O14939 whole entry, species assumed) above, with S757A counted along it

CC(CN1CCC(n2c(=O)[nH]c3cc(Cl)ccc32)CC1)NC(=O)c1ccc2ccccc2c1 (stereo not shown) [NBOD, N-[2-[4-(5-chloro-2,3-dihydro-2-oxo-1H-benzimidazol-1-yl)-1-piperidinyl]-1-methylethyl]-2-naphthalenecarboxamide]
Isoform specificity (PLD; [9]): PLD1 inhibitor

O=C(NCCN1CCC2(CC1)C(=O)NCN2c1ccccc1)c1ccc2ccccc2c1 [NOPT, N-[2-(4-oxo-1-phenyl-1,3,8-triazaspiro[4,5]dec-8-yl)ethyl]-2-naphthalenecarboxamide]
Tumor metastasis and cell invasion (PLD2): inhibited tumor metastasis and cell invasion
Isoform specificity (PLD; [9]): PLD2 inhibitor

O=C(NCCN1CCC2(CC1)C(=O)NCN2c1cccc(F)c1)c1ccc2ccccc2c1 [NFOT, N-[2-[1-(3-Fluorophenyl)-4-oxo-1,3,-8-triazaspiro[4,5]dec-8-yl]ethyl]-2-naphthalenecarboxamide]
Effect on Km (recombinant PLD2 [1]): increase the Km
Effect on Vmax (recombinant PLD2 [1]): decreasing the Vmax
Type of inhibition (Lineweaver Burk plot) (recombinant PLD2 [1]): mixed-type inhibition
PLD2 inhibition with increasing concentrations of PIP2 (recombinant PLD2 [2]): enzyme activity was regained back
Inhibition of PLD2-H158Q, Y165F, L173A, R210/212A, F244N/L245/L246A, S648A and S757A lipase activity (PLD2 mutants [3]; 300 nM): demonstrated resistance
Inhibition of PLD2-R210A/R212A, F244N/L245/L246A, S648A and S757A lipase activity (PLD2 mutants [3]; range of inhibitor concentrations, Figure 5): partially resistant to inhibition
Cell invasion of cancer cells [4]: prevents cell invasion
Isoform specificity (PLD; ref Lavieri RR et al, J Med Chem, 2010): PLD2 inhibitor

O=C(NCCN1CCC(n2c(=O)[nH]c3ccccc32)CC1)c1cc2cc(F)ccc2[nH]1 [FIPI, N-[2-[4-(2,3-dihydro-2-oxo-1H-benzimidazol-1-yl)-1-piperidinyl]ethyl]-5-fluoro-1H-indole-2-carboxamide]
IC50 (PLD1 [5]): 30 nM
Competition by increasing enzyme or substrate (recombinant PLD2 [1]): not totally competed off
Effect on Km (recombinant PLD2 [1]): increase the Km
Effect on Vmax (recombinant PLD2 [1]): decreasing the Vmax
Type of inhibition (Lineweaver Burk plot) (recombinant PLD2 [1]): mixed-type inhibition
PLD2 inhibition with increasing concentrations of PIP2 (recombinant PLD2 [2]): FIPI inhibited the enzyme
Inhibition of PLD2-S757A lipase activity (PLD2 mutants [6]): resistant
Inhibition of lipase activity of the battery of PLD2 mutants (PLD2 mutants [3]; 300 nM): inhibited most of the mutants
bioavailability [7]: 18%
half-life in vivo [7]: 5.5 h
Metastasis and angiogenesis (PLD1 [8]): dampens metastasis and angiogenesis
Isoform specificity (PLD; ref Su W et al, Mol Pharmacol, 2009): Dual (PLD1 and PLD2) inhibitor

C[C@@H](CN1CCC(n2c(=O)[nH]c3cc(Br)ccc32)CC1)NC(=O)[C@@H]1C[C@H]1c1ccccc1 [RBPC, (1R,2R)-N-([S]-1-{4-[5-bromo-2-oxo-2,3-dihydro-1H-benzo(d)imidazol-1-yl]piperidin-1-yl}propan-2-yl)-2-phenylcyclopropanecarboxamide]
Inhibition of PLD activity in PLD1 overexpressed samples (PLD1 [5]; Figure 1): did not efficiently inhibit PLD activity
Isoform specificity (PLD; [9]): PLD1 inhibitor
